The source made the active and inactive calls. No cut-off for these calls is given here.
Tests used:
[1] = molecular target: 72 kDa type IV collagenase (Homo sapiens) (UniProt P08253); assay: Inhibition of human MMP2 at 10 uM
[2] = molecular target: Calpain-1 catalytic subunit (Homo sapiens) (UniProt P07384); assay: Inhibition of human calpain 1 at 10 uM
[3] = molecular target: Neutrophil collagenase (Homo sapiens) (UniProt P22894); assay: Inhibition of human MMP8 at 10 uM
[4] = species on record: Homo sapiens; assay: Inhibition of human tryptase at 10 uM
[5] = molecular target: Dipeptidyl peptidase 1 (Bos taurus) (UniProt Q3ZCJ8); assay: Inhibition of bovine cathepsin C at 10 uM
[6] = Metabolic stability in human liver microsomes; type: ADME, Microsome
[7] = molecular target: Chymase (Homo sapiens) (UniProt P23946); assay: Inhibition of human chymase at 10 uM
Chain of Chymase (Homo sapiens) (P23946 whole entry, the tested form may be a part): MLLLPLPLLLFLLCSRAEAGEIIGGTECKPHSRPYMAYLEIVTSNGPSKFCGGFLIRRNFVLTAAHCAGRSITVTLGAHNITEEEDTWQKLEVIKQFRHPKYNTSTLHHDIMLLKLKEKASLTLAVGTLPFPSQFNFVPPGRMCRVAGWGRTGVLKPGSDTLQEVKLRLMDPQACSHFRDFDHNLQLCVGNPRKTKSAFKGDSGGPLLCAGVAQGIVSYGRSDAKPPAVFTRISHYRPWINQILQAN

[8] = molecular target: Disintegrin and metalloproteinase domain-containing protein 17 (Homo sapiens) (UniProt P78536); assay: Inhibition of human TACE at 10 uM
[9] = Inhibition of human chymotrypsin
How it was run: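 Cross-reactivity was tested against human pancreas α-chymotrypsin using a fluorogenic specific substrate. Results are expressed as IC50.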

[10] = molecular target: Macrophage metalloelastase (Homo sapiens) (UniProt P39900); assay: Inhibition of human MMP12 at 10 uM
Chain of Macrophage metalloelastase (Homo sapiens) (P39900 106-470 limits assumed): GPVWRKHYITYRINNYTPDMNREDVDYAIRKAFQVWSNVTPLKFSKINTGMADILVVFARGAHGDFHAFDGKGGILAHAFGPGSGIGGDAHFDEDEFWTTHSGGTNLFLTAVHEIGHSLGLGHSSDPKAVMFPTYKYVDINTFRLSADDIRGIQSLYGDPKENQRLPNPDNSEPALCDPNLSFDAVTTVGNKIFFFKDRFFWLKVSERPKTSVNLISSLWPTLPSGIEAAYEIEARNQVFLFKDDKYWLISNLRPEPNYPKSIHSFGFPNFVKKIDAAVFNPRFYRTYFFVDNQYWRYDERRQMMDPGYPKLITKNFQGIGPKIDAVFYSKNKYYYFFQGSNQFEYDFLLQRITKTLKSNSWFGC

[11] = molecular target: Neutrophil elastase (Homo sapiens) (UniProt P08246); assay: Inhibition of human neutrophil elastase 2 at 10 uM
Chain of Neutrophil elastase (Homo sapiens) (P08246 whole entry): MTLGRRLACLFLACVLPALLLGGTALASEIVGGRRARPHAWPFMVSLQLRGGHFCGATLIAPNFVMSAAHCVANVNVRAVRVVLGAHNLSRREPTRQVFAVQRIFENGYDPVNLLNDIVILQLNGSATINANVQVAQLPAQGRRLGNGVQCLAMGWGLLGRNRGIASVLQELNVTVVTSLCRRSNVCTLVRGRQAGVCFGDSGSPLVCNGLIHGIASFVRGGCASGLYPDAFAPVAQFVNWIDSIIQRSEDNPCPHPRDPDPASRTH

[12] = Clearance in CD1 mouse at 4 mg/kg, iv; type: ADME, organism-based; parameters: dose 4 mg/kg, route intravenous; conditions: in vivo
How it was run: (§1)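 Female Sprague–Dawley rats and CD-1 mice each received a single iv or oral (po) dose. Terminal half-life and systemic clearance were estimated from plasma exposure over time, alongside AUC0→∞, Vss and absolute oral bioavailability.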

[13] = Inhibition of bovine alpha chymotrypsin; parameters: species or system Bos taurus
[14] = molecular target: Pro-cathepsin H (Homo sapiens) (UniProt P09668); assay: Inhibition of human cathepsin H at 10 uM
[15] = species on record: Sus scrofa; assay: Inhibition of pig pancreatic elastase 1 at 10 uM
[16] = molecular target: Caspase-1 (Homo sapiens) (UniProt P29466); assay: Inhibition of human caspase 1 at 10 uM
[17] = Inhibition of bacterial prolyl oligopeptidase at 10 uM
[18] = molecular target: Dipeptidyl peptidase 4 (Homo sapiens) (UniProt P27487); assay: Inhibition of human DPP4 at 10 uM
Chain of Dipeptidyl peptidase 4 (Homo sapiens) (P27487 whole entry, looked up): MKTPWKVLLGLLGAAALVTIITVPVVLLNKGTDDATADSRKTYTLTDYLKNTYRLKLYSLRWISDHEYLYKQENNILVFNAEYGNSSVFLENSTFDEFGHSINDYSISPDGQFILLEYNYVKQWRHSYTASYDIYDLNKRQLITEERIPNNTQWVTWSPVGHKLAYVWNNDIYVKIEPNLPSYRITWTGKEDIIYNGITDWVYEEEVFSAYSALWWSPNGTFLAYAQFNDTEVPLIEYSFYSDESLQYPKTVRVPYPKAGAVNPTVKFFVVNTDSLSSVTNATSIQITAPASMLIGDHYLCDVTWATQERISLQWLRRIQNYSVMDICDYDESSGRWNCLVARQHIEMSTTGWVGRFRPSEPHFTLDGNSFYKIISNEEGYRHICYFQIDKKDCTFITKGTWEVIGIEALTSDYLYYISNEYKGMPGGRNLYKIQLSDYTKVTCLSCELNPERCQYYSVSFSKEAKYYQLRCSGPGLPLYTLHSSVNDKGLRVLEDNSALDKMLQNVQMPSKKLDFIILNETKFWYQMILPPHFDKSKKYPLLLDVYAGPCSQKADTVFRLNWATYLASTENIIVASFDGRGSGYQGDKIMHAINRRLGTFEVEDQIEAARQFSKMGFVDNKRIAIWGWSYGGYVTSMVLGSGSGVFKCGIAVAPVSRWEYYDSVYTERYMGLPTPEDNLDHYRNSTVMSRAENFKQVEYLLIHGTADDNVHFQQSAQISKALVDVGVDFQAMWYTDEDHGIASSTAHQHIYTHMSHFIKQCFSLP

[19] = molecular target: Cytochrome P450 1A2 (Homo sapiens, UniProt P05177); assay: Inhibition of human recombinant CYP1A2 upto 30 uM; type: ADME; conditions: recombinant enzyme
How it was run: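 Recombinant human cytochrome P-450 isoforms were tested with fluorescent P-450 substrates, at test concentrations up to 30 µM.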

[20] = molecular target: Cytochrome P450 2D6 (Homo sapiens, UniProt P10635); assay: Inhibition of human recombinant CYP2D6 upto 30 uM; type: ADME; conditions: recombinant enzyme
Chain of Cytochrome P450 2D6 (P10635 whole entry, canonical isoform): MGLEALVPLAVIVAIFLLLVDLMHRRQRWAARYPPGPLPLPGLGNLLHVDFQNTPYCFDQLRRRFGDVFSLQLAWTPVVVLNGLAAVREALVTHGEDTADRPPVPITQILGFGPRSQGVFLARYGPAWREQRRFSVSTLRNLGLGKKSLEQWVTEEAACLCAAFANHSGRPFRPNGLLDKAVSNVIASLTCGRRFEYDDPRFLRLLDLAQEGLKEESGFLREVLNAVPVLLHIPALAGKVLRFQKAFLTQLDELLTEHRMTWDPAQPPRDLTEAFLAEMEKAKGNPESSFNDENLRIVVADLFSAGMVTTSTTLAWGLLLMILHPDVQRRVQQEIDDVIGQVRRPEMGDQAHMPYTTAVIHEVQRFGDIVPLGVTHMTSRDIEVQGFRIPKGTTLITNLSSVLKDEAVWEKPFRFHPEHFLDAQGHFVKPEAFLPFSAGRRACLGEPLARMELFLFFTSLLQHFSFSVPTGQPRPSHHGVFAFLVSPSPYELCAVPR
How it was run: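 Recombinant human P-450 isoforms (1A2, 2C9, 2C19, 2D6) with fluorescent P-450 substrates; tested at concentrations up to 30 µM to gauge inhibition.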

[21] = molecular target: Protease (Human immunodeficiency virus 1) (UniProt Q9YQ12); assay: Inhibition of HIV1 protease at 10 uM
[22] = molecular target: Trypsin (Homo sapiens) (UniProt P07477+P07478+P35030); assay: Inhibition of human trypsin at 10 uM; type: protein assay
[23] = molecular target: Cathepsin B (Homo sapiens) (UniProt P07858); assay: Inhibition of human cathepsin B at 10 uM
[24] = test system: Mus musculus; assay: Inhibition of 20S proteasome beta5beta1 subunit binding in human RPMI 8226 cells xenografted mouse; type: functional, organism-based
[25] = test system: A2780; assay: Cytotoxicity against human A2780 cells; type: functional, cell-based
How it was run: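 Antiproliferative activity was measured in A2780 ovarian carcinoma cells with a standard colorimetric assay of cell proliferation and viability. Results are expressed as IC50.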

[26] = Protein binding in rat plasma; type: ADME, cell-free; conditions: read-out: PPB (converted)
[27] = Inhibition of chymotrypsin-like activity of human erythrocyte 20S proteasome
How it was run: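 Isolated 20S proteasome purified from human erythrocytes was tested in a fluorimetric kinetic assay of chymotrypsin-like activity. Potency is reported as IC50.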

[28] = Volume of distribution at steady state in Sprague-Dawley rat at 0.2 mg/kg, iv; type: ADME, organism-based; parameters: dose 0.2 mg/kg, route intravenous; conditions: in vivo, read-out: Vdss
How it was run: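 Single-dose pharmacokinetics after iv or oral administration in female Sprague–Dawley rats and in CD-1 mice; plasma exposure (AUC0–∞) used to derive steady-state volume of distribution, clearance, terminal half-life and absolute oral bioavailability.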

[29] = molecular target: Caspase-2 (Homo sapiens) (UniProt P42575); assay: Inhibition of human caspase 2 at 10 uM
[30] = molecular target: Matrilysin (Homo sapiens) (UniProt P09237); assay: Inhibition of human MMP7 at 10 uM
[31] = molecular target: Tissue-type plasminogen activator (Homo sapiens) (UniProt P00750); assay: Inhibition of human TPA at 10 uM
[32] = molecular target: Caspase-9 (Homo sapiens) (UniProt P55211); assay: Inhibition of human caspase 9 at 10 uM
[33] = molecular target: Endothelin-converting enzyme 1 (Homo sapiens) (UniProt P42892); assay: Inhibition of human ECE1 at 10 uM
Chain of Endothelin-converting enzyme 1 (Homo sapiens) (P42892 whole entry): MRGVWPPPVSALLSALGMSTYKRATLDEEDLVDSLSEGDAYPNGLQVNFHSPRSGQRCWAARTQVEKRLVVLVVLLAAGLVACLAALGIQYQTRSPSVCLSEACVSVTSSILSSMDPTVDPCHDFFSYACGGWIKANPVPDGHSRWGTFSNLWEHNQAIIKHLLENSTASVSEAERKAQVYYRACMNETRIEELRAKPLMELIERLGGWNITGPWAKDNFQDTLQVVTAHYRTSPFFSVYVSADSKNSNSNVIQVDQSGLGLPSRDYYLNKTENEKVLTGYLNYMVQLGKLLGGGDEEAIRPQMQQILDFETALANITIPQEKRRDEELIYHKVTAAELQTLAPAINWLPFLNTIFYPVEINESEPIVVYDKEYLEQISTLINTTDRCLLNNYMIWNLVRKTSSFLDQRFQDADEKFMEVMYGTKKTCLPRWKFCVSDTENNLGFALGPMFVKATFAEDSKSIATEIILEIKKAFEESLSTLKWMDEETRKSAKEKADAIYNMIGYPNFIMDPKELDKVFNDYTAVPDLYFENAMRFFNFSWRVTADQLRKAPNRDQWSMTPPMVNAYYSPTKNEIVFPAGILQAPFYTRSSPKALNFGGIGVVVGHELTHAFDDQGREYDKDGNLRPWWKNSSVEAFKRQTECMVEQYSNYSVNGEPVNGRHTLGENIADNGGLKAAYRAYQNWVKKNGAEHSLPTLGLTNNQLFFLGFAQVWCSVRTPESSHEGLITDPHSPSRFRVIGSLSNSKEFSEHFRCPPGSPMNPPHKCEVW

[34] = molecular target: Cathepsin E (Homo sapiens) (UniProt P14091); assay: Inhibition of human cathepsin E at 10 uM
Chain of Cathepsin E (Homo sapiens) (P14091 whole entry): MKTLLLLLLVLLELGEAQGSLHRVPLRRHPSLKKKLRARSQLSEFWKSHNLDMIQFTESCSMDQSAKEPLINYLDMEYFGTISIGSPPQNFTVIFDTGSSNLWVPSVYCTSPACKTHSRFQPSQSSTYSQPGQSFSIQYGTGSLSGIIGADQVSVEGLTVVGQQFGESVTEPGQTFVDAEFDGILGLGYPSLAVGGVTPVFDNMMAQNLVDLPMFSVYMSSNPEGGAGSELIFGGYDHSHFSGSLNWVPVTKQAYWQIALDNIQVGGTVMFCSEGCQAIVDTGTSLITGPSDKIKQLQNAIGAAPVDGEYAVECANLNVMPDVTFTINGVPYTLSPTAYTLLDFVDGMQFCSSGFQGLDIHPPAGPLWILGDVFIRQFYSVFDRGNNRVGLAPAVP

[35] = molecular target: Cathepsin G (Homo sapiens, UniProt P08311); assay: Inhibition of human cathepsin G
[36] = Clearance in Sprague-Dawley rat at 0.2 mg/kg, iv; type: ADME, organism-based; parameters: dose 0.2 mg/kg, route intravenous; conditions: in vivo; how it was run: as §1
[37] = molecular target: Cathepsin S (Homo sapiens) (UniProt P25774); assay: Inhibition of human cathepsin S at 10 uM
[38] = species on record: Sus scrofa; assay: Inhibition of pig pepsin at 10 uM
[39] = molecular target: Plasma kallikrein (Homo sapiens) (UniProt P03952); assay: Inhibition of human plasma kallikrein at 10 uM
[40] = molecular target: Neutrophil elastase (Homo sapiens, UniProt P08246); assay: Inhibition of human neutrophil elastase 2
Chain of Neutrophil elastase (P08246 whole entry): as the sequence (P08246 whole entry) above

[41] = molecular target: Neprilysin (Homo sapiens) (UniProt P08473); assay: Inhibition of human NEP at 10 uM
[42] = molecular target: Coagulation factor X (Homo sapiens) (UniProt P00742); assay: Inhibition of human factor 10a at 10 uM
[43] = molecular target: Procathepsin L (Homo sapiens) (UniProt P07711); assay: Inhibition of human cathepsin L at 10 uM
[44] = species on record: Homo sapiens; assay: Inhibition of human chymotrypsin at 10 uM
[45] = Protein binding in mouse plasma; type: ADME, cell-free; conditions: read-out: PPB (converted)
[46] = molecular target: Caspase-3 (Homo sapiens) (UniProt P42574); assay: Inhibition of human caspase 3 at 10 uM
Chain of Caspase-3 (Homo sapiens) (P42574 29-175 limits assumed): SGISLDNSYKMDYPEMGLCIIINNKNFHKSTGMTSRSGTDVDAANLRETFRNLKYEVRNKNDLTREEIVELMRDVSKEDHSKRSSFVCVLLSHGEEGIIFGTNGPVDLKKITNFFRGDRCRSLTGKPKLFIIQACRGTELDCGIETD
Chain of Caspase-3 (Homo sapiens) (P42574 176-277 limits assumed): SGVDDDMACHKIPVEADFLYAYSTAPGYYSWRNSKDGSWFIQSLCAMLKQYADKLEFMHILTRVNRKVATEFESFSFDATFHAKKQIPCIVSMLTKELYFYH

[47] = molecular target: Coagulation factor VII (Homo sapiens) (UniProt P08709); assay: Inhibition of human factor 7a at 10 uM
[48] = AUC (0 to infinity) in Sprague-Dawley rat at 0.2 mg/kg, iv; type: ADME, organism-based; parameters: dose 0.2 mg/kg, route intravenous, time infinity; conditions: plasma
How it was run: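 Female Sprague–Dawley rats received a single dose by the iv or oral route. AUC from 0 to infinity was reported alongside terminal half-life, Vss, clearance and absolute oral bioavailability.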

Chain of 72 kDa type IV collagenase (Homo sapiens) (P08253 110-660 limits assumed): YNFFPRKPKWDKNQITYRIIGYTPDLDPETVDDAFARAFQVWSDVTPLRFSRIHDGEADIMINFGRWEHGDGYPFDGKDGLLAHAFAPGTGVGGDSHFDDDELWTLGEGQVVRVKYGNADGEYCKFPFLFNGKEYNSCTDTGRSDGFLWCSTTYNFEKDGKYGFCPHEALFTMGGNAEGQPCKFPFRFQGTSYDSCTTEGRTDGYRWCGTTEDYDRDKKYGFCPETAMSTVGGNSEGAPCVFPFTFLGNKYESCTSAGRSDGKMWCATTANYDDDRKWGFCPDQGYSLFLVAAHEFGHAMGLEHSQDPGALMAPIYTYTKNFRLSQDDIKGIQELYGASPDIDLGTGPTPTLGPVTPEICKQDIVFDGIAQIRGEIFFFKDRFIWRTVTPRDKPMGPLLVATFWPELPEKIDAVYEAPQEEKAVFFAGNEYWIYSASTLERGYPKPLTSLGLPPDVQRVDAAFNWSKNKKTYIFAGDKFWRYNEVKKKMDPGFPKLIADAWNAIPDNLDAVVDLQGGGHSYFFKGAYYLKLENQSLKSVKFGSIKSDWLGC
Chain of Calpain-1 catalytic subunit (Homo sapiens) (P07384 whole entry): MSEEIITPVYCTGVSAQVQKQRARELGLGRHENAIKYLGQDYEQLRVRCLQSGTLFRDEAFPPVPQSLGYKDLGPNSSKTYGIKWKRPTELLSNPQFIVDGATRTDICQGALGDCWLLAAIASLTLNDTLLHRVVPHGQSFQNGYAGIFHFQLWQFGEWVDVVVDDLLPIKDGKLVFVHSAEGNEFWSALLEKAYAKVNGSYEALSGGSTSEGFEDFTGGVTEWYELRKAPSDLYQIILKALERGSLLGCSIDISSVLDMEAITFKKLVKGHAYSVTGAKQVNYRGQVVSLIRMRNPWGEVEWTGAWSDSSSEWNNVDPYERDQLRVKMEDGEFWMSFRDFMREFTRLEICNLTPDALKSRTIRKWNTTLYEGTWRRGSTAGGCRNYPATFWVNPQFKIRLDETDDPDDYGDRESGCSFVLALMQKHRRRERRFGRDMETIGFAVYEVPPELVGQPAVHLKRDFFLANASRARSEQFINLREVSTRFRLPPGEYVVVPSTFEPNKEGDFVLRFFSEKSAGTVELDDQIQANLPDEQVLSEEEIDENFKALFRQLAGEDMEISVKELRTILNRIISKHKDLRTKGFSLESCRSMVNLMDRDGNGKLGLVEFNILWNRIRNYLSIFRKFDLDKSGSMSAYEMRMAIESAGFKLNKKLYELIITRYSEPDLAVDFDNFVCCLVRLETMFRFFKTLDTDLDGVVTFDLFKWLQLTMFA

CC(C)C[C@H](NC(=O)[C@@H](NC(=O)c1cccc(-c2ccccc2)n1)[C@@H](C)O)B(O)O [DELANZOMIB]
inhibition [1]: -5% | inhibition [2]: 0% | inhibition [3]: -1% | inhibition [4]: -3% | inhibition [5]: -8% | half-life [6]: > 40 min | inhibition [7]: 80% | inhibition [8]: 1% | IC50 [9]: 5330 nM | inhibition [10]: 4% | inhibition [11]: 72% | clearance [12]: 23.3 mL/min/kg | IC50 [13]: 1500 nM | inhibition [14]: 6% | inhibition [15]: -6% | inhibition [16]: 1% | inhibition [17]: 13% | inhibition [18]: -5% | Activity [19]: Not Active | Activity [20]: Not Active | inhibition [21]: 1% | inhibition [22]: 0% | inhibition [23]: 7% | Activity [24]: inactive | IC50 [25]: 13.7 nM | fraction unbound [26]: 0.001 | IC50 [27]: 3.8 nM | Vd [28]: 18.1 L/kg | inhibition [29]: 1% | inhibition [30]: -3% | inhibition [31]: 0% | inhibition [32]: -1% | inhibition [33]: 21% | inhibition [34]: -3% | IC50 [35]: 2110 nM | clearance [36]: 3.17 mL/min/kg | inhibition [37]: 12% | inhibition [38]: -5% | inhibition [39]: 0% | IC50 [40]: 3550 nM | inhibition [41]: 12% | inhibition [42]: -2% | inhibition [43]: 27% | inhibition [44]: 59% | fraction unbound [45]: 0.001 | inhibition [46]: 2% | inhibition [47]: 2% | AUC(0-inf) [48]: 1030 ng·h/mL
